Reference: ChEMBL document CHEMBL3785041, “Discovery of a Potent Free Fatty Acid 1 Receptor Agonist with Low Lipophilicity, Low Polar Surface Area, and Robust in Vivo Efficacy” (J Med Chem, 2016)
Converted amounts (≈) assume the structure as drawn. The source made the active and inactive calls. The calls are words filed in the database; no cut-off is given here.

Experiments:
[1] = biological target: T1, Free fatty acid receptor 1 (Homo sapiens, UniProt O14842); assay: Agonist activity at human FFA1 receptor expressed in human 1321N1 cells measured for 50 intervals of 0.4 secs by calcium mobilization assay relative to TUG-20; format: functional, cell-based
T1 sequence (O14842 whole entry): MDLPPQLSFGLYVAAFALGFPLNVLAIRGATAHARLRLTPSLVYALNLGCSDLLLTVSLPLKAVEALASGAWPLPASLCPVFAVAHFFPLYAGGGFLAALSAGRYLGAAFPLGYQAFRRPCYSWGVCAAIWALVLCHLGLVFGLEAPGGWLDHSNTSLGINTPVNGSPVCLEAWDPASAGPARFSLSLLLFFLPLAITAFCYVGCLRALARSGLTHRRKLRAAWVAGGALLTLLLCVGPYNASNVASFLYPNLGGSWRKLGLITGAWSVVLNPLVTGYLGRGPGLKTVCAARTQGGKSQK
Outline: (§1)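 Ca²⁺ read-out at human FFA1. Efficacy is expressed relative to TUG-20 (3-(4-(benzyloxy)phenyl)propanoic acid).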

[2] = biological target: T1, Free fatty acid receptor 1; assay: Agonist activity at human FFA1 receptor expressed in human 1321N1 cells measured for 50 intervals of 0.4 secs by calcium mobilization assay; format: functional, cell-based; outline: as §1
[3] = biological target: T2, Free fatty acid receptor 4 (Homo sapiens, UniProt Q5NUL3); assay: Agonist activity at human C-terminal YFP-tagged FFA4 receptor expressed in HEK293 cells incubated for 5 mins by BRET based beta-arrestin 2 recruitment assay; format: cell-based
T2 sequence (Q5NUL3 whole entry): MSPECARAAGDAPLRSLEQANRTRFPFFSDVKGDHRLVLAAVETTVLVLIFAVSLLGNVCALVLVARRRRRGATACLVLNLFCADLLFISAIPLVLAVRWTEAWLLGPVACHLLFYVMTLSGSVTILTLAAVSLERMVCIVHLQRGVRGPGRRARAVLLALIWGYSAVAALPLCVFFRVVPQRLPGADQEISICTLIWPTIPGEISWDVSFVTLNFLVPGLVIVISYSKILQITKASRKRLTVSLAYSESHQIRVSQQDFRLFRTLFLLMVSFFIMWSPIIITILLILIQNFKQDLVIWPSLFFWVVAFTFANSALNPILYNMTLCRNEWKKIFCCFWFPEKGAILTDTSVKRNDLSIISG
Outline: (§2)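 Human FFA4 counter-screen using a β-arrestin mobilization read-out. Efficacy is expressed relative to a reference alkyne FFA1 agonist tested at 10 μM.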

[4] = biological target: T3, Free fatty acid receptor 4 (Homo sapiens) (UniProt Q5NUL3); assay: Agonist activity at human C-terminal YFP-tagged FFA4 receptor expressed in HEK293 cells incubated for 5 mins by BRET based beta-arrestin 2 recruitment assay relative to TUG-424; format: cell-based; outline: as §2
T3 sequence (whole entry): T2 sequence (Q5NUL3 whole entry)

[5] = Drug metabolism in human liver microsomes assessed as cytochrome P450-mediated compound oxidation by measuring drug recovery after 1 hr by HPLC analysis; format: ADME; details: read-out: Drug recovery
[6] = Chemical stability in fasted state simulated gastric fluid assessed as drug recovery at 37 degC after 2 hrs; format: physicochemical; details: read-out: Drug recovery
[7] = Chemical stability in fasted state simulated intestinal fluid assessed as drug recovery at 37 degC after 2 hrs; format: physicochemical; details: read-out: Drug recovery
[8] = Cmax in C57BL/6 mouse plasma at 10 mg/kg, po; format: ADME, organism-based; set-up: dose 10 mg/kg, route oral
[9] = Aqueous kinetic solubility in phosphate buffered saline at 200 uM by turbidimetric assay; format: physicochemical; details: read-out: Kinetic_solubility
Mus musculus [10] = assay: Clearance in C57BL/6 mouse plasma at 10 mg/kg, po; format: ADME, organism-based; details: in vivo
[11] = Ratio of Cmax in C57BL/6 mouse plasma to EC50 for human FFA1 receptor expressed in human 1321N1 cells
[12] = Lipophilicity, log D of compound at pH 7.4; format: physicochemical; details: buffer
[13] = Half life in C57BL/6 mouse plasma at 10 mg/kg, po; format: ADME, organism-based
Mus musculus [14] = assay: Antidiabetic activity in C57BL/6 mouse assessed as reduction in plasma glucose level at 10 mg/kg administered 15 mins through oral gavage prior to glucose challenge measured after 30 to 120 mins by OGTT; format: functional, organism-based
[15] = Chemical stability in 0.1 M phosphate buffered saline assessed as drug recovery at 37 degC after 24 hrs; format: physicochemical; details: read-out: Drug recovery
[16] = Tmax in C57BL/6 mouse plasma at 10 mg/kg, po; format: ADME, organism-based
Mus musculus [17] = assay: Antidiabetic activity in C57BL/6 mouse assessed as increase in plasma insulin level at 10 mg/kg administered 15 mins through oral gavage prior to glucose challenge measured after 30 mins by ELISA; format: functional, organism-based
[18] = biological target: T1, Free fatty acid receptor 1; assay: Potency index, ratio of alpha-linolenic acid EC50 to compound EC50 for human FFA1 receptor expressed in human 1321N1 cells; format: cell-based
[19] = AUC (0 to infinity) in C57BL/6 mouse plasma at 10 mg/kg, po; format: ADME, organism-based; set-up: dose 10 mg/kg, route oral, time infinity
[20] = Chemical stability in fed state simulated intestinal fluid assessed as drug recovery at 37 degC after 2 hrs; format: physicochemical; details: read-out: Drug recovery

| SMILES | Efficacy [1] [%] | EC50 ([2]; read-out: pEC50 (converted)) [µM] | EC50 [3] [µM] | Efficacy [4] [%] | also measured |
| --- | --- | --- | --- | --- | --- |
| O=C(O)CCc1ccc(C#CC2CC2)cc1 | 128 | 5.01 | > 100 |  |  |
| C=C(C)C#Cc1ccc(CCC(=O)O)c(F)c1 | 106 |  | > 100 |  |  |
| CC/C=C\C/C=C\C/C=C\CCCCCCCC(=O)O [LINOLENIC ACID] |  |  |  |  | EC50 ([2]; read-out: EC50): 3 µM |
| C#Cc1ccc(CCC(=O)O)cc1 |  | > 100 | > 100 |  |  |
| C/C(C#Cc1ccc(CCC(=O)O)c(F)c1)=C/CO | 105 |  | > 100 |  |  |
| COc1ccc(CCN(C)CCCC(C#N)(c2ccc(OC)c(OC)c2)C(C)C)cc1OC (centres undefined) |  |  |  |  | remaining at 1 h [5]: 23% |
| C=C(C)C#Cc1ccc(CCC(=O)O)cc1 | 108 | 0.417 | > 100 |  |  |
| C/C=C/C#Cc1ccc(CCC(=O)O)c(F)c1 | 97 | 0.209 | 34.7 | 38 |  |
| O=C(O)CCc1ccc(C#CC2CCCC2)cc1 | 94 | 0.49 | 33.9 | 105 |  |
| O=C(O)CCc1ccc(C#CC2=CCCCC2)cc1 | 100 | 0.2 | > 100 |  |  |
| O=C(O)CCc1ccc(C#CC2(O)CCCCC2)cc1 |  |  | > 100 |  | pEC50 ([2]; 1321-n1): < 4 |

Further molecules by falling EC50 [3], results first:

| Efficacy [1] [%] | EC50 ([2]; read-out: pEC50 (converted)) [µM] | EC50 [3] [µM] | Efficacy [4] [%] | SMILES | also measured |
| --- | --- | --- | --- | --- | --- |
| 97 |  | 26.3 | 89 | C/C=C(\C)C#Cc1ccc(CCC(=O)O)c(F)c1 |  |
| 103 |  | 20 | 101 | C/C=C(/C)C#Cc1ccc(CCC(=O)O)c(F)c1 | remaining at 2 h [6]: 84%; remaining at 2 h [7]: 100%; Cmax [8]: 44.7 µM; solubility kinetic at 200 µM [9]: 191 µM (≈ 47 µg/mL); clearance (Mus musculus [10]): 0.49 mL/min/kg; Ratio [11]: >1000; logD [12]: 1.79; half-life [13]: 99 min; Activity (Mus musculus [14]): Active; remaining at 24 h [15]: 100%; Tmax [16]: 15 min; Activity (Mus musculus [17]): Active; Ratio EC50 [18]: 100; remaining at 1 h [5]: 38%; EC50 ([2]; read-out: EC50): 0.02 µM; AUC(0-inf) [19]: 138 µM·h; remaining at 2 h [20]: 95% |
| 91 | 0.0479 | 17.8 | 49 | C/C=C\C#Cc1ccc(CCC(=O)O)c(F)c1 |  |
| 103 | 0.389 | 10.5 | 113 | O=C(O)CCc1ccc(C#CCc2ccccc2)cc1 |  |
| 98 | 0.513 | 9.55 | 118 | O=C(O)CCc1ccc(C#CC2CCCCC2)cc1 |  |
| 105 | 0.0832 | 7.59 | 102 | CC(C)=C(C)C#Cc1ccc(CCC(=O)O)cc1 |  |
| 128 | 1.82 | 4.79 | 102 | O=C(O)CCc1ccc(C#CCCc2ccccc2)cc1 |  |
| 84 | 1.45 | 4.07 | 102 | CCCCCCCC#Cc1ccc(CCC(=O)O)cc1 |  |
